Reference: ChEMBL document CHEMBL1156918, “5-Modified-2'-dU and 2'-dC as mutagenic anti HIV-1 proliferation agents: synthesis and activity” (J Med Chem, 2010)
Activity calls are given as the source filed them. The rule behind the calls is not given here.

Key:
[1] = system: Human immunodeficiency virus 1; assay: Antiviral activity against HIV1 LAI in human CEM-SS cells assessed as RT activity after 5 days by single passage assay; assay type: functional, organism-based; conditions: Human immunodeficiency virus 1, LAI, 120 h
Summary of the method: (§1)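 CEM-SS cells kept in RPMI 1640 with 10% FCS, penicillin, streptomycin and glutamine at 37 °C, 5% CO2. Infected with HIV-1 LAI at 20 TCID50, 30 min adsorption, washed, resuspended at 10^5 cells/mL with serial compound dilutions. After 5 days, RT activity in the medium was measured. IC50 came from a median-effect plot. AZT was the positive control. Run twice.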

[2] = Cytotoxicity against human CEM-SS cells by MTT assay; assay type: cell-based
Summary of the method: (§2)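 Uninfected cells grown at 37 °C, 5% CO2, in RPMI 1640 with 10% FCS, penicillin, streptomycin and glutamine, were incubated with a range of compound concentrations (up to 200 μM), run alongside the 5-day antiviral assay. Viability was read as MTT reduction to formazan by OD at 540 nm. CC50 was taken from a median effect plot of the dose-effect data.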

[3] = system: Human immunodeficiency virus 1; assay: Antiviral activity against HIV1 3B in human MT4 cells assessed as RT activity after 5 days by single passage assay; assay type: functional, organism-based; conditions: Human immunodeficiency virus 1, 3B, MT4, 120 h
Summary of the method: as §1, with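 “MT-4” for “CEM-SS”, “IIIB” for “LAI”, “5” for “20”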

[4] = Cytotoxicity against human MT4 cells by MTT assay; assay type: cell-based; summary of the method: as §2
[5] = system: Human immunodeficiency virus 1; assay: Antiviral activity against HIV1 LAI in human CEM-SS cells assessed as RT activity after 4 serial passages with uninfected cells by serial passage experiment; assay type: functional, organism-based
Summary of the method: (§3)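 HIV-1 LAI at multiplicity 0.01 added to 2.5×10^5 CEM-SS cells in RPMI, 4 h at 37 °C. Cells washed twice in PBS, resuspended in 1 mL medium with or without analogue at 200 μM (100 μM where cytotoxicity required). Every 4 days an equal supernatant volume went to fresh CEM-SS cells, for eight cycles. RT activity in supernatants read at each passage.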

[6] = system: Human immunodeficiency virus 1; assay: Antiviral activity against HIV1 LAI in human CEM-SS cells assessed as RT activity after 4 to 8 serial passages with uninfected cells by serial passage experiment; assay type: functional, organism-based; summary of the method: as §3
[7] = system: Human immunodeficiency virus 1; assay: Antiviral activity against HIV1 LAI in human CEM-SS cells assessed as RT activity after 8 serial passages with uninfected cells by serial passage experiment; assay type: functional, organism-based; summary of the method: as §3
[8] = system: Human immunodeficiency virus 1; assay: Induction of mutation in HIV1 LAI in human CEM-SS cells after 7 passages with uninfected cells; assay type: functional, organism-based

| Structure (SMILES) | IC50 [1] [µM] | CC50 [2] [µM] | IC50 [3] [µM] | CC50 [4] [µM] | Activity [5] | Activity [6] | Activity [7] | Activity [8] |
| --- | --- | --- | --- | --- | --- | --- | --- | --- |
| NC(=O)Cc1cn([C@H]2C[C@H](O)[C@@H](CO)O2)c(=O)nc1N | > 200 | > 200 | > 200 | > 200 |  |  |  |  |
| O=c1[nH]c(=O)n([C@H]2C[C@H](O)[C@@H](CO)O2)cc1CO | 30 | 120 | > 130 | 130 | inactive | Active | Active |  |
| NC(=O)c1cn([C@H]2C[C@H](O)[C@@H](CO)O2)c(=O)nc1N | > 200 | > 200 | > 200 | > 200 |  |  |  |  |
| O=c1[nH]c(=O)n([C@H]2C[C@H](O)[C@@H](CO)O2)cc1O | > 200 | > 200 | > 200 | > 200 |  |  |  |  |
| NC(=O)Cc1cn([C@H]2C[C@H](O)[C@@H](CO)O2)c(=O)[nH]c1=O | > 200 | > 200 | > 200 | > 200 | inactive | Active | Active | inactive |
| Nc1nc(=O)n([C@H]2C[C@H](O)[C@@H](CO)O2)cc1CO | 24 | > 200 | > 200 | > 200 | inactive | Active |  |  |
| NC(=O)Cn1c(=O)ccn([C@H]2C[C@H](O)[C@@H](CO)O2)c1=O | > 200 | > 200 | > 200 | > 200 |  |  |  |  |
| NC(=O)c1cn([C@H]2C[C@H](O)[C@@H](CO)O2)c(=O)[nH]c1=O | > 200 | > 200 | > 200 | > 200 | inactive | Active |  | inactive |
| Cc1cn([C@H]2C[C@H](N=[N+]=[N-])[C@@H](CO)O2)c(=O)[nH]c1=O [ZIDOVUDINE] |  | > 1 | 0.018 | > 1 |  |  |  |  |
